Measured values taken from publication PMC7502546 (ACS chemical biology, 2020).
Like-named read-outs stand apart in the source and are kept apart here.

Key:
SN dopaminergic neurons [1] = assay: mito-roGFP mitochondrial oxidant stress in ex vivo brain slices; format: cell-based, mouse
CaV1.3 channels [2] = details: micromolar concentrations; cited from earlier work
CaV1.3 channels [3] = details: magnitude and selectivity dependent on auxiliary β subunit; cited from earlier work
CaV1.3-M1078K = CaV1.3-M1078K (Rattus norvegicus, UniProt P27732, M1078K); assay: Whole-cell patch clamp, CaV1.3-M1078K channels; format: cell-based; details: read-out: percent inhibition of evoked currents (median)
In short: (§1)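 Rat α1D (wild type or point mutants made by site-directed mutagenesis, sequence-verified) was transiently co-transfected with CaVβ3 and CaVα2δ-1 at 1:1:1 into tsA201 cells, with 1/40 (w/w) GFP. GFP-positive cells were whole-cell clamped 48 h later at 22–25 °C. External solution held 10 mM BaCl2 (pH 7.4); internal was NMG-based with 5 mM BAPTA. DMSO stocks were diluted into barium solution and perfused. Median percent inhibition was reported.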

CaV1.2-I1183V = CaV1.2-I1183V (Oryctolagus cuniculus, UniProt P15381, I1183V); assay: Whole-cell patch clamp, CaV1.2-I1183V channels; format: cell-based, rabbit; details: read-out: percent inhibition of evoked currents
CaV1.2-V1063L = CaV1.2-V1063L (Oryctolagus cuniculus, UniProt P15381, V1063L); assay: Whole-cell patch clamp, CaV1.2-V1063L channels; format: cell-based, rabbit; details: read-out: percent inhibition of evoked currents (median)
CaV1.2-V1063M+I1183V = CaV1.2-V1063M+I1183V (Oryctolagus cuniculus, UniProt P15381, I1183V/V1063M); assay: Whole-cell patch clamp, CaV1.2-V1063M+I1183V channels; format: cell-based, rabbit; details: read-out: percent inhibition of evoked currents
CaV1.3-T1081Y = assay: Whole-cell patch clamp, CaV1.3-T1081Y channels; format: cell-based, rat
In short: as §1

[4] = rodents; cited from earlier work
CaV1.3 LTCCs = CaV1.3 LTCCs (Rattus norvegicus, UniProt P27732); assay: Equilibrium binding / displacement of 3H2-SKP004D11 in HEK293 membranes
In short: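 Membranes came from HEK-293 cells stably expressing CaV1.3 α1D/β3/α2δ-1. They were washed in 40 mM HEPES, 100 mM NaCl, pH 8.0, homogenized on ice, and pelleted three times at 100,000 × g, 4 °C. Each reaction held 3.0 nM tritiated pyrimidinetrione ligand, 0.1–0.4 mg/mL protein, and unlabeled competitor, incubated 90 min at room temperature. Samples were filtered on GF/C and scintillation counted. Nonspecific binding used a saturating cold ligand. Ki came from a Langmuir fit plus Cheng-Prusoff; Kd came from a Scatchard plot (n = 4).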

CaV1.3-M1078V = assay: Whole-cell patch clamp, CaV1.3-M1078V channels; format: cell-based, rat; details: for percent inhibition of evoked currents (median): CaV1.3-M1078V
In short: as §1

[5] = test system: CaV1.3 channels over CaV1.2 channels; details: cited from earlier work
CaV1.3-M1078L = CaV1.3-M1078L (Rattus norvegicus, UniProt P27732, M1078L); assay: Whole-cell patch clamp, CaV1.3-M1078L channels; format: cell-based; details: read-out: percent inhibition of evoked currents (median)
In short: as §1

CaV1.2-V1063M = CaV1.2-V1063M (Oryctolagus cuniculus, UniProt P15381, V1063M); assay: Whole-cell patch clamp, CaV1.2-V1063M channels; format: cell-based, rabbit; details: read-out: percent inhibition of evoked currents (median)
SN dopaminergic neurons [6] = format: cell-based, mice; details: cp-PYT 50 μM; ex vivo brain slice
In short: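 Ex vivo brain slices from young adult mice were used. SN dopaminergic neurons were whole-cell patched and filled through the pipette with Alexa568 (20 μM) and Fluo-4 (200 μM). Two-photon laser scanning microscopy imaged Ca2+ along a dendrite while somatic voltage was recorded, before and after test compound application. Fluo-4 fluorescence was normalized to baseline (F0).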

CaV1.3 = format: cell-based, rat; details: for percent inhibition of evoked currents (median): wild-type CaV1.3, step −80 mV to 0 mV; for percentage inhibition of CaV1.3 peak currents (median): test step to 0 mV
In short: as §1

[7] = test system: SN dopaminergic neuron from an adult Cav1.3-KO mouse; assay: Voltage clamp of SN dopaminergic neurons from Cav1.3-KO mouse; format: cell-based; details: cp-PYT 50 μM; CaV1.3 knockout mouse
In short: (§2)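 SN dopaminergic neurons were acutely isolated from brain slices of young adult (P25) wild-type or CaV1.3 ([…]) knockout mice. Whole-cell voltage clamp used Ba2+ as charge carrier, with voltage ramps from −70 mV to +30 mV. Test compound was applied at 5 μM and 50 μM on wild-type cells and 50 μM on knockout cells. Maximum calcium permeability was compared by Mann-Whitney test.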

[8] = test system: Cav1.3 calcium channels in adult SN dopaminergic (DA) neurons; assay: Voltage clamp of acutely isolated SN dopaminergic neurons from WT mice; format: cell-based
In short: as §2

CaV1.3-M1078I = assay: Whole-cell patch clamp, CaV1.3-M1078I channels; format: cell-based, rat
In short: as §1

CaV1.2-V1063K = CaV1.2-V1063K (Oryctolagus cuniculus, UniProt P15381, V1063K); assay: Whole-cell patch clamp, CaV1.2-V1063K channels; format: cell-based, rabbit
CaV1.2 (wild-type) = CaV1.2 (wild-type) (Oryctolagus cuniculus, UniProt P15381); assay: Whole-cell patch clamp, wild-type CaV1.2 channels; format: cell-based, rabbit; details: rabbit, pH 7.4
CaV1.3-V1198I = CaV1.3-V1198I (Rattus norvegicus, UniProt P27732, V1198I); assay: Whole-cell patch clamp, CaV1.3-V1198I channels; format: cell-based; details: read-out: percent inhibition of evoked currents
In short: as §1

CaV1.2-V1063I = CaV1.2-V1063I (Oryctolagus cuniculus, UniProt P15381, V1063I); assay: Whole-cell patch clamp, CaV1.2-V1063I channels; format: cell-based, rabbit; details: read-out: percent inhibition of evoked currents (median)
CaV1.2 = CaV1.2 (Oryctolagus cuniculus, UniProt P15381); assay: Whole-cell patch clamp, wild-type CaV1.2 channels; format: cell-based, rabbit; details: read-out: percent inhibition of evoked currents (median)

Chain of CaV1.3 LTCCs (P27732 921-1530 limits assumed): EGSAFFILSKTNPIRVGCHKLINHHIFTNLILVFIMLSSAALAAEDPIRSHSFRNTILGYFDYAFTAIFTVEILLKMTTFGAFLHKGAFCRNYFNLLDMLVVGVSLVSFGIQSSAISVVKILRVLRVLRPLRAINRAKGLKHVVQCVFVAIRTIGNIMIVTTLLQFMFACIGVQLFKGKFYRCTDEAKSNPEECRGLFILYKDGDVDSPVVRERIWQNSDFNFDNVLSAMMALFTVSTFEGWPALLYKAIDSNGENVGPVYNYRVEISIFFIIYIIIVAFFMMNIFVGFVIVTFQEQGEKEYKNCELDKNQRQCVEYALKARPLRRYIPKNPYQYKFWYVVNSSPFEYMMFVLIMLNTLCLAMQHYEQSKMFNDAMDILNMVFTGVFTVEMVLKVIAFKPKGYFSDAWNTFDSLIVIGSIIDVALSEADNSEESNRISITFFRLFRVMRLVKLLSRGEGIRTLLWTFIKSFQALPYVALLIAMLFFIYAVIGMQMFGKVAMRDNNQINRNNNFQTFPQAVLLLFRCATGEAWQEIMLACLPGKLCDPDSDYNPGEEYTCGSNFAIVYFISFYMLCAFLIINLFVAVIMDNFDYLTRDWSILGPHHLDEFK
Chain of CaV1.3-M1078L (P27732 whole entry M1078L): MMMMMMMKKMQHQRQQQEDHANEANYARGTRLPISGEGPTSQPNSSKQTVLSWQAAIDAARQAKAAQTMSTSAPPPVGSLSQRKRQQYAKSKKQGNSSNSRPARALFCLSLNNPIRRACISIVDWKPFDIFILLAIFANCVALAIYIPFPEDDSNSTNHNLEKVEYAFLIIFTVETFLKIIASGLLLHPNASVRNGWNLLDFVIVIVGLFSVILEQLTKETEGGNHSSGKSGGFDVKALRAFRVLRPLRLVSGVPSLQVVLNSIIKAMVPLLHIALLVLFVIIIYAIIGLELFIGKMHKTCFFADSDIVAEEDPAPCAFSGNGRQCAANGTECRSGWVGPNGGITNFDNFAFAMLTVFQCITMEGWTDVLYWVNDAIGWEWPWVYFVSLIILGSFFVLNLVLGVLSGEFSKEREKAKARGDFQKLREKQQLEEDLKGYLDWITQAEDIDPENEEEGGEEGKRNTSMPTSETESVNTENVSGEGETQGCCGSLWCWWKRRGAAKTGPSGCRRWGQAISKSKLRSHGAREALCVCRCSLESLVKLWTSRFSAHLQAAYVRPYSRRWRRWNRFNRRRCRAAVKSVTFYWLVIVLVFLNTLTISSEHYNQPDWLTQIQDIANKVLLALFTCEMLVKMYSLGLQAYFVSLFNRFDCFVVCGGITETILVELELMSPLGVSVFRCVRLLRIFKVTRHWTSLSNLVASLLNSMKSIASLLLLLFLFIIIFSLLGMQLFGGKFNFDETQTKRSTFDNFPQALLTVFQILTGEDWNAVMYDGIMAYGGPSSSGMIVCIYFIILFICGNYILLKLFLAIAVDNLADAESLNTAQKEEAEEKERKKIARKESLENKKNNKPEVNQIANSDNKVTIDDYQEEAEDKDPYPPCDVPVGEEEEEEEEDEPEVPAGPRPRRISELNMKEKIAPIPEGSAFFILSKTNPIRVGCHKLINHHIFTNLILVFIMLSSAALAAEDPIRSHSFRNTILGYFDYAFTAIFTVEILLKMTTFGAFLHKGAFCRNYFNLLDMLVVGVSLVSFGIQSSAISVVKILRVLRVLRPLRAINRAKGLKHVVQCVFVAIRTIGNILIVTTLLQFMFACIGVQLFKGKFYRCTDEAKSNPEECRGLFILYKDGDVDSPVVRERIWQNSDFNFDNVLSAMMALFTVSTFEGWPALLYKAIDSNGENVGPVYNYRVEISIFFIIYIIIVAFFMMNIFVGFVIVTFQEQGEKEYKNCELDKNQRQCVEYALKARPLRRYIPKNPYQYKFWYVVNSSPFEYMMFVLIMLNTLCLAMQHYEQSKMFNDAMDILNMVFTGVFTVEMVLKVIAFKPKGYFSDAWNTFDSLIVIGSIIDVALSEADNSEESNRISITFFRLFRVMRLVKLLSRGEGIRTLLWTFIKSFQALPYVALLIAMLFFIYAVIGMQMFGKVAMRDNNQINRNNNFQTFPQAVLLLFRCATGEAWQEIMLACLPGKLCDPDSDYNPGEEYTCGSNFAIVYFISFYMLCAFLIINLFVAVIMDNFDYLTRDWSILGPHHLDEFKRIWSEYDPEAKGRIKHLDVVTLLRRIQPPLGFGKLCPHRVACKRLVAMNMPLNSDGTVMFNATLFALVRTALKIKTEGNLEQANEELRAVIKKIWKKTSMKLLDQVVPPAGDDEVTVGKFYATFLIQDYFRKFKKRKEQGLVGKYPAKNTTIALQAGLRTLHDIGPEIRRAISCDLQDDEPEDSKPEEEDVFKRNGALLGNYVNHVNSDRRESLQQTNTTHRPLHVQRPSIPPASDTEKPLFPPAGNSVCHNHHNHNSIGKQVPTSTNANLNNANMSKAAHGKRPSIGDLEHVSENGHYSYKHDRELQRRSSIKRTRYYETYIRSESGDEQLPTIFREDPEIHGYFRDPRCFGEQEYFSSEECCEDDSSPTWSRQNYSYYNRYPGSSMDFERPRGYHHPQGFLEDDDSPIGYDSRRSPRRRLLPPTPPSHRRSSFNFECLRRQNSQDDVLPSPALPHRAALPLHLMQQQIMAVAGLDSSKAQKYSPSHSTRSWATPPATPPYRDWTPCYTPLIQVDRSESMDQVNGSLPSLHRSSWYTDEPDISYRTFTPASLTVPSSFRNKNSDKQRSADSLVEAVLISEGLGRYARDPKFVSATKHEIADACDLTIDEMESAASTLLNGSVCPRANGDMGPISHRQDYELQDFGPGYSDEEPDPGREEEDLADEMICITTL
Chain of CaV1.3-M1078L (P54287 whole entry partner): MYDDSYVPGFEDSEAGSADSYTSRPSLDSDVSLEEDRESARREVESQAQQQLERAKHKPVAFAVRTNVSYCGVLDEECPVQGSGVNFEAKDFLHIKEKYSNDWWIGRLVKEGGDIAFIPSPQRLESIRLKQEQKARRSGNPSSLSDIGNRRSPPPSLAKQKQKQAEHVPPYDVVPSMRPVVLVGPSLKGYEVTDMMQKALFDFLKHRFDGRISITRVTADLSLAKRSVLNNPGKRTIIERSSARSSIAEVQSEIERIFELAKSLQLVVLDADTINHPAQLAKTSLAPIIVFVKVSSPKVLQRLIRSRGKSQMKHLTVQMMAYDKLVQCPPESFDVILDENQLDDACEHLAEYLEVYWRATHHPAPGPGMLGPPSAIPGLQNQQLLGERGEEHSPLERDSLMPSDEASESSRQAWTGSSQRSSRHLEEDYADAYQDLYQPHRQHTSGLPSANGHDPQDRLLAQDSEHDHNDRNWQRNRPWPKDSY
Chain of CaV1.3-M1078L (P54290 25-1091 partner): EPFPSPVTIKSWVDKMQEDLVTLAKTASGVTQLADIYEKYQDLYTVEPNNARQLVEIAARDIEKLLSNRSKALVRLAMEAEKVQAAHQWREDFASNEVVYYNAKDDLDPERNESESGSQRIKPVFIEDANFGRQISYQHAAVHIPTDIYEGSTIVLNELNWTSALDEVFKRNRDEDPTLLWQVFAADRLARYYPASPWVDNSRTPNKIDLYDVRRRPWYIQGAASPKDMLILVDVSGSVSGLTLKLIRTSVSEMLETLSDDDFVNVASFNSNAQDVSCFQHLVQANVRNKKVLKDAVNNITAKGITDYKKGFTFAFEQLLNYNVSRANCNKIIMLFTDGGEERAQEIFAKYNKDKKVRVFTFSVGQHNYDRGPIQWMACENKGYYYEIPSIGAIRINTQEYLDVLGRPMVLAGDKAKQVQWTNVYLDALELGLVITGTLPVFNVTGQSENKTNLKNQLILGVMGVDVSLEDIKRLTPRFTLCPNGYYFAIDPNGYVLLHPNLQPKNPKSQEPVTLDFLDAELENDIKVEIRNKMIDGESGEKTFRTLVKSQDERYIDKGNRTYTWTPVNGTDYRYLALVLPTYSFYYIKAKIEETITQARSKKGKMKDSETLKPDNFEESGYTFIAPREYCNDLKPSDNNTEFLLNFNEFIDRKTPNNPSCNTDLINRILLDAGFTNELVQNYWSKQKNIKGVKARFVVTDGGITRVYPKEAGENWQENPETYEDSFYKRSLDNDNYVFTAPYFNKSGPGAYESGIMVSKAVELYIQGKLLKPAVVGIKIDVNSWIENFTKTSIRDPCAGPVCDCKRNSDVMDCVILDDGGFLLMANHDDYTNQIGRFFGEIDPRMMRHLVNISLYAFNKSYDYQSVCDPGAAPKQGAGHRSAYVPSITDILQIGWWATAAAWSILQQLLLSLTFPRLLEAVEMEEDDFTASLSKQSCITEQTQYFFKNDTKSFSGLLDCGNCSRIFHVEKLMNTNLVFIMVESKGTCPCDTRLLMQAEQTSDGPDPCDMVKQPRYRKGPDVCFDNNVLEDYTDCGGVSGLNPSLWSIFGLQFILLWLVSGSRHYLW
Chain of CaV1.3-V1198I (P27732 whole entry V1198I): as the sequence (P27732 whole entry M1078L) above, with L1078M, V1198I counted along it
Chain of CaV1.3-V1198I (P54287 whole entry partner): as the sequence (P54287 whole entry partner) above
Chain of CaV1.3-V1198I (P54290 25-1091 partner): as the sequence (P54290 25-1091 partner) above

## O=C1CC(=O)N(C2CCCC2)C(=O)N1CCc1cccc(Cl)c1 [cp-PYT, 1-(3-chlorophenethyl)-3-cyclopentylpyrimidine-2,4,6-trione]
SN dopaminergic neurons [1]; cp-PYT 50 μM bath application
  mitochondrial oxidant stress: significantly diminished
CaV1.3 channels [2]
  deactivation of tail currents: slowed
CaV1.3 channels [3]
  inhibition of CaV1.3 channels: did inhibit
CaV1.3-M1078K
  inhibition at 100 µM: 58%
CaV1.2-I1183V
  inhibition at 100 µM: 12%
CaV1.2-V1063L
  inhibition at 100 µM: 35%
CaV1.2-V1063M+I1183V
  inhibition at 100 µM: 32%
CaV1.3-T1081Y; 100 μM cp-PYT
  percent inhibition of evoked currents (median): 2%
[4]
  reinstatement of alcohol- and cocaine-seeking: disrupt
CaV1.3 LTCCs; equilibrium membrane binding
  displacement of tritiated D11 binding: displaced
CaV1.3-M1078V; 100 μM cp-PYT
  percent inhibition of evoked currents (median): 4%
CaV1.3-M1078V; cp-PYT (100 μM) in text
  tail currents in M1078V mutant channels: slowing of tail currents persisted
[5]
  selectivity for inhibition of CaV1.3 channels over CaV1.2 channels: highly selective
CaV1.3-M1078L
  inhibition at 100 µM: 31%
CaV1.2-V1063M
  inhibition at 100 µM: 47%
SN dopaminergic neurons [6]
  dendritic Ca2+ oscillations: significantly reduced
  effect on pacemaking: no effect
CaV1.3; 100 μM cp-PYT
  percent inhibition of evoked currents (median): 60%
CaV1.3; cp-PYT 10 μM, VH −50 mV
  percentage inhibition of CaV1.3 peak currents (median): 46%
CaV1.3; cp-PYT 10 μM, VH −80 mV
  percentage inhibition of CaV1.3 peak currents (median): 26%
CaV1.3; cp-PYT 10 μM, step back to −80 mV
  tail current kinetics / channel deactivation rates: did not alter
CaV1.3; cp-PYT 50 μM, step back to −80 mV
  tail current kinetics: slowed
[7]
  effect on whole cell Ba2+ currents: no effect
[8]; cp-PYT 5 μM, voltage ramps −70 mV to +30 mV, WT mice
  inhibition of whole cell Ba2+ currents: modest inhibition
[8]; cp-PYT 50 μM, WT mouse
  inhibition of whole cell Ba2+ currents: inhibition
CaV1.3-M1078I; 100 μM cp-PYT
  percent inhibition of evoked currents (median): 37%
CaV1.2-V1063K; read-out: percent inhibition of evoked currents
  inhibition at 100 µM: 40%
CaV1.2 (wild-type)
  inhibition at 100 µM: 21%
CaV1.3-V1198I
  inhibition at 100 µM: 45%
CaV1.2-V1063I
  inhibition at 100 µM: 48%

## COC(=O)C1=C(C)NC(C)=C(C(=O)OC(C)C)C1c1cccc2nonc12 (centres unmarked) [isradipine, reference compound]
SN dopaminergic neurons [1]; isradipine 1 μM
  mitochondrial oxidant stress: diminished
CaV1.3-M1078K
  inhibition at 5 µM: 88%
CaV1.2-I1183V
  inhibition at 5 µM: 95%
CaV1.2-V1063L
  inhibition at 5 µM: 95%
CaV1.2-V1063M+I1183V
  inhibition at 5 µM: 93%
CaV1.3-T1081Y; 5 μM isradipine
  percent inhibition of evoked currents (median): 1%
[4]
  reinstatement of alcohol- and cocaine-seeking: disrupt
CaV1.3 LTCCs
  Ki: 68 nM
CaV1.3 LTCCs; displacement by isradipine
  fraction of 3H2-D11 binding not displaced: ~ 20%
CaV1.3-M1078V; 5 μM isradipine
  percent inhibition of evoked currents (median): 78%
CaV1.3-M1078L
  inhibition at 5 µM: 69%
CaV1.2-V1063M
  inhibition at 5 µM: 92%
CaV1.3; 5 μM isradipine
  percent inhibition of evoked currents (median): 90%
CaV1.3; isradipine 100 nM (Fig. 4a legend), VH −50 mV
  percentage inhibition of CaV1.3 peak currents (median): 92%
CaV1.3; isradipine 100 nM (Fig. 4a legend), VH −80 mV
  percentage inhibition of CaV1.3 peak currents (median): 43%
CaV1.3-M1078I; 5 μM isradipine
  percent inhibition of evoked currents (median): 85%
CaV1.2-V1063K; read-out: percent inhibition of evoked currents (median)
  inhibition at 5 µM: 72%
CaV1.2
  inhibition at 5 µM: 78%
CaV1.3-V1198I
  inhibition at 5 µM: 94%
CaV1.2-V1063I
  inhibition at 5 µM: 91%
